This is a sample that favours compounds with a hit; in the whole collection about 3.7% have one here.
KCNK9 inh: inhibitors of human KCNK9 two-pore domain potassium channel; Q9NPC2; HEK293 KCNK9, FluxOR thallium flux fluorescence; active compounds read low; B-score at 10 µM; actives 1.2% (n = 310,000);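 active = ratio B-score over 3 SD below the library mean, with starting fluorescence within 5 SD of its mean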;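 also: negative B-score means less thallium flux so channel inhibition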
Kir21 block: inhibitors of mouse Kir2.1 inward-rectifier potassium channel; B-score at 10 µM; P35561; HEK293-Kir2.1, FluxOR thallium flux fluorescence; active compounds read low; actives 0.85% (n = 310,000);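 active = fluorescence ratio B-score at or below minus 3 SD of library scores, with starting-brightness B-score within 2 SD, cut at about -4.2 in these data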;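 also: channel flux triggered by added potassium and thallium sulfate stimulus; B-score of peak minus minimum fluorescence over baseline after thallium stimulus; more negative B-score means stronger Kir2.1 block with less thallium influx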
KCNQ1 act: potentiates or activates the human KCNQ1 potassium channel; P51787; CHO-K1 KCNQ1, thallium flux FluxOR fluorescence; active compounds read high; B-score at 10 µM; actives 0.35% (n = 310,000); AID 2648;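 active = fluorescence ratio B-score, a plate-corrected score, at least three library SD, with initial intensity B-score within 5 SD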
Target sequence (P51787 whole entry, looked up): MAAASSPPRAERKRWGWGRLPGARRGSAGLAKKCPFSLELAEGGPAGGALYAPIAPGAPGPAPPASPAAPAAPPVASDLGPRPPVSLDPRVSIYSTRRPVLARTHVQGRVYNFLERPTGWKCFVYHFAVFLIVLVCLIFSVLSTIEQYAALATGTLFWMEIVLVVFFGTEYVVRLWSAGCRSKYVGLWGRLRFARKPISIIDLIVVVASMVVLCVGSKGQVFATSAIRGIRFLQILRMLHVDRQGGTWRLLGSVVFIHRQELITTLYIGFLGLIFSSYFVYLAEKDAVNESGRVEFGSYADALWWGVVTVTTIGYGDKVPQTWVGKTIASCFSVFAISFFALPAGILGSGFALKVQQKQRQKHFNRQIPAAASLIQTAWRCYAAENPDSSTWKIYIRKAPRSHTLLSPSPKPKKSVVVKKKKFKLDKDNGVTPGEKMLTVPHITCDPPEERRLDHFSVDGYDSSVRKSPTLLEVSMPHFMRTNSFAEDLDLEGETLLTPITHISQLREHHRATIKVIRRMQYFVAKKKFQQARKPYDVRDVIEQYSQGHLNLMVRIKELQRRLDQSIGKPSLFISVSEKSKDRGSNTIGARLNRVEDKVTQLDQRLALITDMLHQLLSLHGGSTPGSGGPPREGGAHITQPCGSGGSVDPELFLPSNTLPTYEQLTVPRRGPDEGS
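Medium – assay buffer, equal DMSO in all wells · Material – CHO-K1 cell line with stable KCNQ1 potassium channel expression · Signal – kinetic FluxOR thallium fluorescence, 10-s 1-Hz baseline, 110-s post-stimulus read · Compound – single concentration per compound, DMSO matched to controls · Schedule – 37 °C overnight plating, 90-min dark dye load, 20-min compound pretreatment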
KCNK3 inh: human KCNK3 channel inhibition, primary screen. O14649. CHO-KCNK3 thallium flux, FluxOR fluorescence; active compounds read low. B-score at 10 µM. actives 0.84% (n = 340,000);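 active = B-score under library mean minus 4 SD, starting fluorescence ratio at most library mean plus 5 SD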;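 also: more negative B-score means stronger inhibition of thallium flux through KCNK3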
KCNQ1 block: inhibitors of human KCNQ1 potassium channel; CHO-K1 KCNQ1, FluxOR thallium flux fluorescence; active compounds read high; P51787; AID 2642; actives 1.3% (n = 310,000); B-score at 10 µM;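 active = compounds whose thallium flux B-score, printed positive for inhibition, exceeds three library SD while starting fluorescence stays within three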;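 also: channel opened by potassium depolarization with thallium stimulus after 20 min compound exposure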
hERG rescue: shields human hERG channel from block by proarrhythmic agents | actives 0.51% (n = 310,000) | activation (rescue from dofetilide block), less the hit threshold, % at 10 µM | CHO-hERG, FluxOR thallium flux, dofetilide IC70 present | Q12809 | AID 1511;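 active = activation above the mean of controls blocked by dofetilide plus 5 SD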;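 also: thallium influx through hERG after potassium depolarization seen as dye fluorescence rise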
KCNK9 block conf: confirmation of human KCNK9 potassium channel inhibitors. shares compounds with KCNK9 inh. HEK293 KCNK9 cells, FluxOR thallium flux fluorescence. inhibition, % at 10 µM. actives 43% (n = 4,900);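 active = thallium signal inhibited by more than 5 SD of the compound-free buffer control wells, on both duplicate plates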
Kir21 sel: selectivity of KCNK9 modulators against mouse Kir2.1; inhibition, % at 10 µM; Kir2.1 cells, FluxOR thallium flux fluorescence; shares compounds with KCNK9 inh; actives 4% (n = 4,900);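 active = thallium signal drop more than 5 SD beyond the mean of the no-compound control wells, seen in both duplicate plates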;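 also: signal is fluorescence rise after thallium addition divided by baseline fluorescence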
KCNK9 uninduced: second counter-screen for KCNK9 modulators: effect in non-induced cells; shares compounds with KCNK9 inh; non-induced KCNK9-HEK293, FluxOR thallium flux; inhibition, % at 10 µM; actives 40% (n = 4,900);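 active = thallium signal drop beyond 5 SD of the untreated control mean, on both duplicate plates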
Large screens that a line does not name were inactive (follow-up assays come after a bar, where shown).

O=c1c(Cc2ccc(Cl)cc2Cl)c(O)ccn1Cc1ccc(Cl)cc1	KCNQ1 block 8 | KCNK9 block conf inactive | Kir21 sel inactive | KCNK9 uninduced inactive
COc1cc(/C=N/OCC(=O)NC23CC4CC(CC(C4)C2)C3)ccc1OCc1ccccc1	none | KCNK9 block conf inactive | Kir21 sel inactive | KCNK9 uninduced 26.5%
COC(=O)CNC(c1ccccc1)c1cc(Br)ccc1NC(=O)OCc1ccccc1 (stereo unspecified)	KCNK9 inh -18.1 | KCNK9 block conf 74.0% | Kir21 sel inactive | KCNK9 uninduced 63.5%
C=CCN(C(=O)c1ccc2snnc2c1)c1ccccc1	none
COc1cc(Cl)ccc1OCc1cc(C(=O)N2C[C@H]3CC[C@H]2C3)no1	none
CSc1ccccc1NC(=O)c1cc(S(=O)(=O)N(C)C)ccc1N1CCCC1	none | KCNK9 block conf inactive | Kir21 sel inactive | KCNK9 uninduced inactive
CC(C)(C)C1CCc2c(sc3c2C(=O)NC(c2ccco2)N3)C1 (stereo unspecified)	none | KCNK9 block conf inactive | Kir21 sel inactive | KCNK9 uninduced inactive
N=c1ccn(O)cc1CCc1ccccc1	none (no result: KCNK9 inh, Kir21 block, KCNQ1 act, KCNQ1 block, hERG rescue)
COc1ccc(C(=O)NNC(=O)C(=O)NC(C)c2ccccc2)cc1OC (stereo unspecified)	none
CN(CC(=O)NCc1cccs1)CC(=O)Nc1ccc(F)c(F)c1F	none
C/C(=N\NC(=O)c1ccccc1NC(=O)c1ccc(Cl)cc1)c1ccncc1	none
CC1(CCC(=O)N2CCCC(Nc3ccc(F)cc3)C2)CC1 (stereo unspecified)	Kir21 block -6.11 | KCNK9 block conf inactive | Kir21 sel inactive | KCNK9 uninduced inactive
Cc1cccc(N(Cc2ccccc2)C(=O)c2cc(S(=O)(=O)N3CCOCC3)ccc2Cl)c1	none | KCNK9 block conf inactive | Kir21 sel inactive | KCNK9 uninduced inactive
COc1ccccc1C(=O)N1c2ccccc2Sc2ccccc21	KCNK9 inh -13.6 | KCNK9 block conf 54.0% | Kir21 sel inactive | KCNK9 uninduced 42.0%
CCNc1nc(NC(C)C)nc(N(C#N)CC(=O)OC)n1	none
Cc1nc2c(ccc3nc(NC(=O)C(c4ccccc4)c4ccccc4)sc32)s1	KCNK9 inh -9.84 | KCNK9 block conf inactive | Kir21 sel inactive | KCNK9 uninduced inactive
O=C(Nc1cccc(-c2nc3ncccc3o2)c1)c1cc2ccccc2o1	KCNK9 inh -8.3 | KCNK9 block conf 66% | Kir21 sel inactive | KCNK9 uninduced inactive
COc1ccccc1/C=C/C(=O)OCC(=O)NC1CCCCCCC1	none (no result: KCNK9 inh, Kir21 block, KCNQ1 act, KCNQ1 block, hERG rescue)
COc1cc2ccccc2cc1C(=O)N(CCN(C)C)c1nc2ccc(C)cc2s1	none
Cc1onc(-c2ccccc2)c1C(=O)OCC(=O)NC(C)c1ccc(Cl)cc1 (stereo unspecified)	none (no result: KCNK9 inh, Kir21 block, KCNQ1 act, KCNQ1 block, hERG rescue)
CC1(C)C=Cc2c(c3c(c4c(=O)c(-c5ccc(O)cc5)coc24)OC(C)(C)CC3)O1	KCNK9 inh -10.5 | KCNK9 block conf 49.5% | Kir21 sel inactive | KCNK9 uninduced 25.5%
CCOc1cc(C2NN=C(c3ccccc3)S2)ccc1OCc1ccccc1Cl (stereo unspecified)	none
c1ccc(-c2csc3ncnc(NCc4ccccn4)c23)cc1	none
COc1cc(OC)nc(Oc2ccccc2C(=O)Oc2ccc(F)cc2Cl)n1	KCNK9 inh -9.14 | KCNK9 block conf 59.0% | Kir21 sel inactive | KCNK9 uninduced 39.0%
Nc1cc(=O)[nH]c(=O)n1CCCc1ccccc1	none
CCOC(=O)Cn1c(COc2ccccc2OC)[n+](C)c2ccccc21	none
FC(F)(F)c1ccc(CSc2nccn2-c2ccccc2)cc1	Kir21 block -4.57 | KCNK9 block conf inactive | Kir21 sel inactive | KCNK9 uninduced inactive
CCN(CC)S(=O)(=O)c1cccc(C(=O)N[C@H](C(=O)NC2=NCCS2)C(C)C)c1	none (no result: KCNK9 inh, Kir21 block, KCNQ1 act, KCNQ1 block, hERG rescue)
CN(C)S(=O)(=O)c1ccc(N2CCCC2)c(C(=O)NCC2COc3ccccc3O2)c1 (stereo unspecified)	none | KCNK9 block conf inactive | Kir21 sel inactive | KCNK9 uninduced inactive
C/C(=N\NC(=S)NCc1ccccc1)c1ccccc1	none
C/C(=N\NC(=O)c1ccccc1[N+](=O)[O-])c1ccc(Br)s1	none
CCN(CC)c1ccc(/C=c2\sc3nnc(-c4ccccc4Cl)n3c2=O)cc1	KCNK9 inh -11, KCNQ1 block 7, hERG rescue 9.3 | KCNK9 block conf 44% | Kir21 sel inactive | KCNK9 uninduced inactive
COc1cc(Cl)ccc1OCc1cc(C(=O)N2C[C@]3(C)C[C@H]2CC(C)(C)C3)no1	none | KCNK9 block conf inactive | Kir21 sel inactive | KCNK9 uninduced inactive
CCOc1ccccc1NC(=O)COC(=O)c1nc2nccc(C)n2n1	none (no result: KCNK9 inh, Kir21 block, KCNQ1 act, KCNQ1 block, hERG rescue)
CC1CCCC(C)N1C(=O)COC(=O)c1cc(Br)ccc1Cl (stereo unspecified)	none | KCNK9 block conf inactive | Kir21 sel inactive | KCNK9 uninduced inactive
Nc1nc2c(s1)COc1ccccc1-2	none
CCC(C)(C)n1nnnc1C(c1cccnc1)N1CCN(c2cccc(C(F)(F)F)c2)CC1 (stereo unspecified)	KCNK9 inh -11 | KCNK9 block conf 32% | Kir21 sel inactive | KCNK9 uninduced inactive
O=C(Oc1ccccc1)c1ccccc1OS(=O)(=O)c1ccccc1	KCNK9 inh -9.5 | KCNK9 block conf 44% | Kir21 sel inactive | KCNK9 uninduced 34%
O=S(=O)(Nc1ncnc2scc(-c3ccc(F)cc3)c12)c1cc(F)ccc1F	KCNQ1 block 6 | KCNK9 block conf inactive | Kir21 sel inactive | KCNK9 uninduced inactive
O=C1C2C3C=CC(C4CC34)C2C(=O)N1/N=C/c1ccc(-c2ccc(Cl)cc2[N+](=O)[O-])o1 (stereo unspecified)	none | KCNK9 block conf inactive | Kir21 sel inactive | KCNK9 uninduced inactive
C=CCNC(=S)NNC(=O)c1ccc([N+](=O)[O-])cc1	none
CCCn1cnc2scc(-c3ccc(C)c(C)c3)c2c1=O	none | KCNK9 block conf inactive | Kir21 sel inactive | KCNK9 uninduced inactive
OC(CNCCC1C=Nc2ccccc21)Cn1c2ccc(Cl)cc2c2cc(Cl)ccc21 (stereo unspecified)	none
Cc1[nH]c2ccccc2c1/C=N/NC(=O)c1cc(-c2cccs2)[nH]n1	KCNK9 inh -10.1 | KCNK9 block conf inactive | Kir21 sel inactive | KCNK9 uninduced inactive
O=C(Nc1ccccc1)C1=C[C@H](c2csc3ccccc23)C[C@H](OCc2ccc(CO)cc2)O1	KCNK9 inh -9.1 | KCNK9 block conf 45.5% | Kir21 sel inactive | KCNK9 uninduced 35.5%
